Data: ChEMBL document CHEMBL2062414, “Selected chromone derivatives as inhibitors of monoamine oxidase” (Bioorg Med Chem Lett, 2012)

Legend:
[1] = species: Homo sapiens; experiment: Selectivity ratio of IC50 for recombinant human MAO-A to IC50 for recombinant human MAO-B
Outline: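 This is a selectivity index for MAO-B, computed as IC50(MAO-A)/IC50(MAO-B). Both IC50s were measured fluorometrically on recombinant human enzymes as kynuramine conversion to 4-hydroxyquinoline, in triplicate.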

[2] = biological target: T1, Amine oxidase [flavin-containing] B (Homo sapiens, UniProt P27338); experiment: Inhibition of recombinant human MAO-B assessed as inhibition of kynuramine to 4-hydroxyquinoline conversion after 20 mins by fluorometry
T1 sequence (P27338 whole entry): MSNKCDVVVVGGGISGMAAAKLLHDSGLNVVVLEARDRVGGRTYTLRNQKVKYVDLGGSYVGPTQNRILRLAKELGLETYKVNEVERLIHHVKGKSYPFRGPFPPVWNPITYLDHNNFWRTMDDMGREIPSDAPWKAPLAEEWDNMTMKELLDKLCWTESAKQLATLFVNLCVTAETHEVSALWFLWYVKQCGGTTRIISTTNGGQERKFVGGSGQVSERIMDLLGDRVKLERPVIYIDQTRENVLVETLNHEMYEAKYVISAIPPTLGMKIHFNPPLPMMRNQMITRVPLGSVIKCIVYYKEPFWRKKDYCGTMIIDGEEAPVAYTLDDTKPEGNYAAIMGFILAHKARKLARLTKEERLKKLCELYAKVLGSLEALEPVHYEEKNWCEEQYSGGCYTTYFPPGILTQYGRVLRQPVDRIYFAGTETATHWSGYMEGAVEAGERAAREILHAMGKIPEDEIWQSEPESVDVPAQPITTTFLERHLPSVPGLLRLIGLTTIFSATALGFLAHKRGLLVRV

[3] = biological target: T2, Amine oxidase [flavin-containing] A (Homo sapiens, UniProt P21397); experiment: Inhibition of recombinant human MAO-A assessed as inhibition of kynuramine to 4-hydroxyquinoline conversion after 20 mins by fluorometry
T2 sequence (P21397 whole entry): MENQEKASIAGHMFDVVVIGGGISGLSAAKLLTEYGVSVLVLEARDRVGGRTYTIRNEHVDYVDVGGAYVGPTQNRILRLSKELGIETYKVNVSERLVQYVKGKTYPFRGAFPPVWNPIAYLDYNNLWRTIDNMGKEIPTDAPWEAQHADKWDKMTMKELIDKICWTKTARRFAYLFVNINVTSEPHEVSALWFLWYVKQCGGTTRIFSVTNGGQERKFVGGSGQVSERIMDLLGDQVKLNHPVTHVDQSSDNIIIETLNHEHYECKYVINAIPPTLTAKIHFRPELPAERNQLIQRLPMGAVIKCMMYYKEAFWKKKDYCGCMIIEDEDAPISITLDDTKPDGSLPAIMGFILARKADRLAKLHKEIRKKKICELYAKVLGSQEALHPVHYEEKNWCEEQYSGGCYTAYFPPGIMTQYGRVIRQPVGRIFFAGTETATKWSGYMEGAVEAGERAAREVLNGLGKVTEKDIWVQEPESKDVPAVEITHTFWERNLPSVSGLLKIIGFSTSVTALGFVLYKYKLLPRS
Outline: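 Recombinant human MAO-A was incubated with the mixed MAO-A/B substrate kynuramine. Activity was read fluorometrically as formation of 4-hydroxyquinoline. IC50 values are given as mean ± SD of triplicate determinations.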

[4] = biological target: T1, Amine oxidase [flavin-containing] B; experiment: Reversible inhibition of recombinant human MAO-B assessed as recovered enzyme activity measuring residual rate of 4-hydroxyquinoline formation at 10 times IC50 preincubated for 30 mins followed by dilution to 0.1 time IC50 measured after 20 mins

Row | Compound | Ratio IC50 [1] | IC50 [2] [µM] | IC50 [3] [µM] | Activity [4] [%]
1 | CC(=O)c1c(O)cccc1OCc1cccc(Br)c1 | 17 | – | – | –
2 | O=c1ccoc2ccccc12 [CHROMONE] | 1 | 54.9 | 39.9 | –
3 | CC(=O)c1cc(OCc2ccc(Br)cc2)ccc1O | 17 | – | – | –
4 | CC(=O)c1ccc(OCc2ccc(Br)cc2)cc1O | 569 | – | – | –
5 | O=Cc1coc2ccc(OCc3cccc(Br)c3)cc2c1=O | 595 | 0.0037 | 2.2 | –
6 | COC(=O)c1coc2ccc(OCc3cccc(Br)c3)cc2c1=O | 83 | 0.0774 | 6.46 | –
7 | O=C1CC(O)Oc2cccc(OCc3ccc(Br)cc3)c21 (centres undefined) | 1.4 | 44.8 | 60.6 | –
8 | O=C(O)c1coc2ccc(OCc3cccc(Br)c3)cc2c1=O | 371 | 0.0028 | 1.04 | 68
9 | O=Cc1coc2ccccc2c1=O | 1 | 23.5 | 28.9 | –
10 | O=c1ccoc2cccc(OCc3ccc(Br)cc3)c12 | 12 | 4.34 | 52.9 | –
11 | O=c1ccoc2cccc(OCc3ccccc3)c12 | 18 | 8.03 | 143 | –
12 | CC(=O)c1cc(OCc2cccc(Br)c2)ccc1O | 34 | – | – | –
13 | O=C1CC(O)Oc2ccc(OCc3cccc(Br)c3)cc21 (centres undefined) | – | – | 1.53 | 68
14 | CC(=O)c1ccc(OCc2cccc(Br)c2)cc1O | 3950 | – | – | 68
15 | CC(=O)c1c(O)cccc1OCc1ccc(Br)cc1 | 53 | – | – | –
